# Results taken from ChEMBL document CHEMBL1149633, “Protection from endotoxic shock by EVK-203, a novel alkylpolyamine sequestrant of lipopolysaccharide” (Bioorg Med Chem, 2007).
# The source made the active and inactive calls. No cut-off for these calls is given here.
# What was measured:
# HEK293 = assay: Inhibition of LPS-induced NF-kappaB induction in HEK293 cells co-transfected with TLR4, CD14 and MD2; format: functional, cell-based; conditions: Homo sapiens
# Summary of the method: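 HEK293 cells stably expressing TLR4, CD14, MD2 and an NF-κB/AP-1-driven secreted alkaline phosphatase reporter. Plated at ~10^5 cells/ml and grown to confluency. Stimulated with 10 ng/ml E. coli O111:B4 LPS plus serially diluted compound, then incubated overnight. seAP in the supernatant was read by chromogen at 620 nm.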
# [1] = molecular target: T1, MAP kinase p38 (Homo sapiens) (UniProt O15264+Q15759+Q16539+P53778); assay: Inhibition of p38MAPK phosphorylation in TNF-alpha-induced human whole blood neutrophils; format: protein assay
# [2] = molecular target: T1, MAP kinase p38 (Homo sapiens); assay: Inhibition of TNFalpha induced p38MAPK phosphorylation in human whole blood neutrophils; format: tissue-based
# [3] = Binding affinity to LPS by BODIPY-TR-cadaverine displacement assay
# Summary of the method: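 Fluorescence displacement of BODIPY-TR-cadaverine (5 μM) bound to E. coli O111:B4 smooth LPS (50 μg/ml), both in the mixture added to the wells. Compound serially diluted two-fold in 50 mM Tris pH 7.4 […], quadruplicates. Ex 580/em 620 nm at 25 °C. ED50 is the dose that displaces 50% of bound probe, taken from a four-parameter logistic fit.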
# [4] = molecular target: T1, MAP kinase p38 (Homo sapiens); assay: Inhibition of p38MAPK phosphorylation in LPS-induced human whole blood neutrophils; format: tissue-based
# Mus musculus [5] = organism: Mus musculus; assay: Prevention of LPS-induced lethality in D-galactosamine-primed CF1 mouse model of lethal endotoxic shock; format: functional, organism-based
# Blood [6] = assay: Inhibition of LPS-induced IL6 production in human whole blood; format: functional, tissue-based
# Summary of the method: (§1)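 EDTA-anticoagulated fresh whole blood from healthy human volunteers, mixed with an equal volume of 20 ng/ml E. coli O111:B4 LPS. Graded compound, diluted in saline, added at the same time. Incubated 4 h. TNF-α, IL-6 and IL-8 were quantified by multiplexed flow-cytometric bead array against recombinant standard curves.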
# Mus musculus [7] = assay: Inhibition of LPS-induced plasma IL6 level in sc dosed mouse pretreated 1 hr before LPS challenge by CBA assay; format: functional, organism-based
# Summary of the method: (§2)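 Female outbred CF-1 mice (9–11 weeks, 22–28 g), 5 per group. Graded compound or vehicle given s.c. at −1 h, then 200 ng LPS in saline i.p. at 0 h. Terminal cardiac-puncture blood taken under halothane at 1, 2 and 3 h. Plasma cytokines measured by mouse inflammation bead array.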
# Mus musculus [8] = assay: Inhibition of LPS-induced plasma TNFalpha level in sc dosed mouse pretreated 1 hr before LPS challenge by CBA assay; format: functional, organism-based; summary of the method: as §2
# Blood [9] = assay: Inhibition of LPS-induced TNFalpha production in human whole blood; format: functional, tissue-based; summary of the method: as §1
# Mus musculus [10] = assay: Toxicity in mouse at 40 mg/kg, sc after 5 days; format: organism-based; set-up: dose 40 mg/kg, route subcutaneous; conditions: in vivo, 120 h
# Summary of the method: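 Female CF-1 mice were given 40 mg/kg s.c. in the lower flank daily for 5 days (200 mg/kg total), in 0.2 ml isotonic saline with human serum albumin at 66 mg/ml. They were monitored for external signs, and nephro- and hepatotoxicity were assessed by clinical chemistry on Day 6.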
# Mus musculus [11] = assay: Inhibition of LPS-induced plasma MCP1 level in sc dosed mouse pretreated 1 hr before LPS challenge by CBA assay; format: functional, organism-based; summary of the method: as §2
# Mus musculus [12] = assay: Prevention of LPS-induced lethality in D-galactosamine-primed CF1 mouse model of lethal endotoxic shock at 8 mg/kg, sc administered concurrently to LPS administration; format: functional, organism-based; set-up: dose 8 mg/kg
# Summary of the method: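 D-galactosamine-sensitized female CF-1 mice received 8 mg/kg s.c. at different times before or after i.p. LPS (200 ng/animal, 2× LD100, given at 0 h), including concurrent dosing. Survival recorded.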
# Mus musculus [13] = organism: Mus musculus; assay: Prevention of TNFalpha induced lethality in CF1 mouse; format: functional, organism-based
# Summary of the method: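 Mice were challenged with 100 ng/animal of recombinant murine TNF-α, and lethality was assessed.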
# J774.A1 = assay: Inhibition of nitric oxide production in LPS-stimulated mouse J774A.1 cells; format: functional, cell-based
# Summary of the method: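 J774A.1 cells in RPMI-1640 with 10% FBS and 200 μg/ml L-arginine, 37 °C, 5% CO2. Plated at ~10^5 cells/ml, grown to confluency, then given 10 ng/ml E. coli O111:B4 LPS together with serially diluted compound for 16 h. Nitrite measured with Griess reagent (15 min, RT, dark) at 535 nm against a sodium nitrite standard curve.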
# Blood [14] = assay: Inhibition of LPS-induced IL8 production in human whole blood; format: functional, tissue-based; summary of the method: as §1
# T1 sequence (P53778 whole entry, looked up, chain 1 of 4): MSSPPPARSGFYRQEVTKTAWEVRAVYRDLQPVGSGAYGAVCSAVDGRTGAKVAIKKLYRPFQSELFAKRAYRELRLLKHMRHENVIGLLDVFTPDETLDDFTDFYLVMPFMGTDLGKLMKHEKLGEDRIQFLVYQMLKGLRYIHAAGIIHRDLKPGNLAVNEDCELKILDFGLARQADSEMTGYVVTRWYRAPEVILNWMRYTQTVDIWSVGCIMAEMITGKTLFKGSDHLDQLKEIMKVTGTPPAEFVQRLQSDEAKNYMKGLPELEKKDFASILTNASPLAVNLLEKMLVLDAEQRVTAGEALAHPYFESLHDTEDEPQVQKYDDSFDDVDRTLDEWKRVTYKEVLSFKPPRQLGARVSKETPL
# T1 sequence (Q16539 whole entry, looked up, chain 2 of 4): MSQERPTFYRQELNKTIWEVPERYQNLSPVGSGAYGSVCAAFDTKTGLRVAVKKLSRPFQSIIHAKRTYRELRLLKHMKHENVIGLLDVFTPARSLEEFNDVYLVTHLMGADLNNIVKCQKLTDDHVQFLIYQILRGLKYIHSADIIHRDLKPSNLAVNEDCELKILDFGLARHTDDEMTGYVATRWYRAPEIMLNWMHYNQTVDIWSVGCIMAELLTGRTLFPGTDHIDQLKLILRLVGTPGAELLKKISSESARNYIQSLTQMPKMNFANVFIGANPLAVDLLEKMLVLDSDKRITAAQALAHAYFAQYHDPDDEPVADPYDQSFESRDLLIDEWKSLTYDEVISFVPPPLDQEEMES
# T1 sequence (Q15759 whole entry, looked up, chain 3 of 4): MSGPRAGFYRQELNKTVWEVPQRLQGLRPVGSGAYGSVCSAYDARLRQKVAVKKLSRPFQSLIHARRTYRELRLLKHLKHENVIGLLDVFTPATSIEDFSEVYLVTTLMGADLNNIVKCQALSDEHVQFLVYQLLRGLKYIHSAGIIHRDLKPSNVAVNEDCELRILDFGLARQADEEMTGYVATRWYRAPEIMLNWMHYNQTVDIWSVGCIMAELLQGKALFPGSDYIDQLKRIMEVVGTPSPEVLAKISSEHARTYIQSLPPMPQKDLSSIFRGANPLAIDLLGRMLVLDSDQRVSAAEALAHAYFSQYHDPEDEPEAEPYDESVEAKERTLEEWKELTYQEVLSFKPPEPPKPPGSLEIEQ
# T1 sequence (O15264 whole entry, looked up, chain 4 of 4): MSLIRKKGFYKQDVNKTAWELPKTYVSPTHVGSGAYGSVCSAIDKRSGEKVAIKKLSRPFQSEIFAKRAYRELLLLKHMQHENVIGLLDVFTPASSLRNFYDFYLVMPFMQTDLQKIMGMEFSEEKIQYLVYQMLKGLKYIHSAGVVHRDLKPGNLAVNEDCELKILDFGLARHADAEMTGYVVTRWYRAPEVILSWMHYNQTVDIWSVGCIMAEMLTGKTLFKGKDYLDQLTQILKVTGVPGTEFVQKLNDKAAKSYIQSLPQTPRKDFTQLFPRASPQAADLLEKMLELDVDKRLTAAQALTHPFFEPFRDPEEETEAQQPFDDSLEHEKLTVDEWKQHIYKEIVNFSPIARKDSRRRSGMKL
molecule,measurement,setting,value
CCCCCCCCCCCCCCCCC(CCCCCCCCCCCCCC)CNCCCNCCCNCCCCNCCCN (stereo not given),IC50,HEK293,2.6 µM
POLYMYXIN B [listing 1 of 2 here],Activity,[1],inactive
same,Activity,[2],inactive
same,ED50,[3],1.22 µM
same,Activity,[4],Dose-dependent effect
same,Activity,Mus musculus [5],Active
CCCCCCCCCCCCCCC/C=C(/CCCCCCCCCCCCCC)CNCCCNCCCNCCCCNCCCN,IC50,"Blood [6]; Homo sapiens, Blood",4 µM
same,IC50,HEK293,2.9 µM
same,Activity,Mus musculus [7],Dose-dependent effect
same,Activity,Mus musculus [8],Dose-dependent effect
same,Activity,[1],inactive
same,IC50,"Blood [9]; Homo sapiens, Blood",3.85 µM
same,Activity,[2],inactive
same,Activity,Mus musculus [10],Non-toxic
same,ED50,[3],3.14 µM
same,Activity,Mus musculus [11],Dose-dependent effect
same,Activity,Mus musculus [12],Active
same,Activity,[4],Dose-dependent effect
same,Activity,Mus musculus [5],Active
same,Activity,Mus musculus [13],inactive
same,IC50,"J774.A1; Mus musculus, J774.A1",2.22 µM
same,IC50,"Blood [14]; Homo sapiens, Blood",3.08 µM
CCCCCCCCCCCCCCCC(CCCCCCCCCCCCCCC)NCCCNCCCNCCCCNCCCN,IC50,HEK293,2.7 µM
CCCCCCCCCCCCCCC/C=C(/CCCCCCCCCCCCCC)CNCCCNCCCNCCCCNCCCNCCCNC/C(=C\CCCCCCCCCCCCCCC)CCCCCCCCCCCCCC,IC50,HEK293,22 µM
CCCCCCCCCCCCCCCC(CCCCCCCCCCCCCCC)NCCCNCCCNCCCCNCCCNCCCNC(CCCCCCCCCCCCCCC)CCCCCCCCCCCCCCC,IC50,HEK293,21 µM
POLYMYXIN B [listing 2 of 2 here],IC50,Blood [6],11 µM
same,IC50,Blood [9],14.2 µM
same,IC50,J774.A1; j774.a1,1.79 µM
same,IC50,Blood [14],16.4 µM
CCCCCCCCCCCCCCCCN(CCCCCCCCCCCCCCCC)CCCNCCCNCCCCNCCCN,IC50,HEK293,2.7 µM
